Reference: ChEMBL document CHEMBL5385966, “Synthesis and biological evaluation of new naphthalimide-thiourea derivatives as potent antimicrobial agents active against multidrug-resistant Staphylococcus aureus and Mycobacterium tuberculosis” (RSC Med Chem, 2024)
≈ marks a conversion by molar mass, not a printed value. Calls of active or inactive are those of the source. No cut-off for these calls is given here.

Key:
Pseudomonas aeruginosa = test: Antibacterial activity against Pseudomonas aeruginosa ATCC 27853 assessed as bacterial growth inhibition incubated for 16 to 18 hrs by CLSI based antibiotic susceptibility testing method; type: functional, organism-based; conditions: time 16-18 hrs
Outline: (§1)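 Broth microdilution in cation-adjusted Mueller-Hinton broth. Compounds were tested at […], with levofloxacin as reference and medium-only controls. Plates were incubated at 37 °C for 16-18 h. MIC was the lowest concentration with no visible growth; three independent determinations, each in duplicate.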

Mycobacteroides chelonae = test: Antimycobacterial activity against Mycobacteroides chelonae ATCC 35752 assessed as bacterial growth inhibition incubated for 72 hrs by resazurin dye based broth microdilution method; type: functional, organism-based
Outline: (§2)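 Broth microdilution in Middlebrook 7H9 with 10% ADC-Tween-80 (0.2% glycerol, 0.05% Tween-80), inoculum ~10⁶ cfu/mL. Compounds came from 10 mg/mL DMSO stocks and were tested as two-fold serial dilutions at 37 °C, 7 days for M. tuberculosis H37Rv and 72 h for NTM. Growth was read visually with PrestoBlue resazurin dye; MIC was the lowest concentration preventing growth. Triplicate determinations, each in duplicate.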

Staphylococcus aureus = test: Antibacterial activity against Staphylococcus aureus ATCC 29213 assessed as bacterial growth inhibition incubated for 16 to 18 hrs by CLSI based antibiotic susceptibility testing method; type: functional; conditions: time 16-18 hrs; outline: as §1
Klebsiella pneumoniae = test: Antibacterial activity against Klebsiella pneumoniae BAA 1705 assessed as bacterial growth inhibition incubated for 16 to 18 hrs by CLSI based antibiotic susceptibility testing method; type: functional, organism-based; conditions: time 16-18 hrs; outline: as §1
[1] = tested on: Mycobacteroides abscessus; test: Antimycobacterial activity against Mycobacterium abscessus ATCC 19977 assessed as bacterial growth inhibition incubated for 72 hrs by resazurin dye based broth microdilution method; type: functional, organism-based; outline: as §2
[2] = tested on: Mycobacterium tuberculosis; test: Antimycobacterial activity against Mycobacterium tuberculosis H37Rv ATCC 27294 assessed as bacterial growth inhibition incubated for 7 days by resazurin dye based broth microdilution method; type: functional; conditions: H37Rv ATCC 27294, 168 h, time 7 day; outline: as §2
Escherichia coli = test: Antibacterial activity against Escherichia coli ATCC 25922 assessed as bacterial growth inhibition incubated for 16 to 18 hrs by CLSI based antibiotic susceptibility testing method; type: functional, organism-based; conditions: time 16-18 hrs; outline: as §1
Acinetobacter baumannii = test: Antibacterial activity against Acinetobacter baumannii BAA 1605 assessed as bacterial growth inhibition incubated for 16 to 18 hrs by CLSI based antibiotic susceptibility testing method; type: functional, organism-based; conditions: time 16-18 hrs; outline: as §1
[3] = tested on: Mycolicibacterium fortuitum; test: Antimycobacterial activity against Mycobacterium fortuitum ATCC 6841 assessed as bacterial growth inhibition incubated for 72 hrs by resazurin dye based broth microdilution method; type: functional, organism-based; outline: as §2

SMILES	growth inhibition (GI) (Pseudomonas aeruginosa)	growth inhibition (GI) (Mycobacteroides chelonae)	MIC (Staphylococcus aureus)	growth inhibition (GI) (Klebsiella pneumoniae)	growth inhibition (GI) [1]	MIC [2]	growth inhibition (GI) (Escherichia coli)	growth inhibition (GI) (Acinetobacter baumannii)	growth inhibition (GI) [3]
COc1ccc(NC(=S)N2CCN(C(=O)CN3C(=O)c4cccc5cccc(c45)C3=O)CC2)cc1	inactive	inactive	> 64 µg/mL	inactive	inactive	64 µg/mL (≈ 131 µM)	inactive	inactive	inactive
O=C(CN1C(=O)c2cccc3cccc(c23)C1=O)N1CCC(NC(=S)NC23CC4CC(CC(C4)C2)C3)CC1	inactive	inactive	4 µg/mL (≈ 7.54 µM)	inactive	inactive	32 µg/mL (≈ 60.3 µM)	inactive	inactive	inactive
CN[C@@H]1[C@H](O[C@H]2[C@H](O[C@H]3[C@H](O)[C@@H](O)[C@H](N=C(N)N)[C@@H](O)[C@@H]3N=C(N)N)O[C@@H](C)[C@]2(O)C=O)O[C@@H](CO)[C@H](O)[C@H]1O [STREPTOMYCIN]		inactive			inactive	1 µg/mL (≈ 1.72 µM)			inactive
O=C(CCN1C(=O)c2cccc3cccc(c23)C1=O)N1CCN(C(=S)Nc2ccccc2)CC1	inactive	inactive	> 64 µg/mL	inactive	inactive	32 µg/mL (≈ 67.7 µM)	inactive	inactive	inactive
O=C(CN1C(=O)c2cccc3cccc(c23)C1=O)N1CCN(C(=S)Nc2ccccc2)CC1	inactive	inactive	> 64 µg/mL	inactive	inactive	16 µg/mL (≈ 34.9 µM)	inactive	inactive	inactive
Cc1ccc(NC(=S)N2CCN(C(=O)CCN3C(=O)c4cccc5cccc(c45)C3=O)CC2)cc1	inactive	inactive	> 64 µg/mL	inactive	inactive	> 64 µg/mL	inactive	inactive	inactive
O=C(CN1C(=O)c2cccc3cccc(c23)C1=O)NC1CCN(C(=S)NC2CCCC2)CC1	inactive	inactive	> 64 µg/mL	inactive	inactive	> 64 µg/mL	inactive	inactive	inactive
NCC[C@H](O)C(=O)N[C@@H]1C[C@H](N)[C@@H](O[C@H]2O[C@H](CN)[C@@H](O)[C@H](O)[C@H]2O)[C@H](O)[C@H]1O[C@H]1O[C@H](CO)[C@@H](O)[C@H](N)[C@H]1O [AMIKACIN]		inactive			inactive	0.5 µg/mL (≈ 0.854 µM)			inactive
NNC(=O)c1ccncc1 [ISONIAZID]		inactive			inactive	0.03 µg/mL (≈ 0.219 µM)			inactive
CO[C@H]1/C=C/O[C@@]2(C)Oc3c(C)c(O)c4c(O)c(c(/C=N/N5CCN(C)CC5)c(O)c4c3C2=O)NC(=O)/C(C)=C\C=C\[C@H](C)[C@H](O)[C@@H](C)[C@@H](O)[C@@H](C)[C@H](OC(C)=O)[C@@H]1C [RIFAMPIN]		inactive			inactive	0.03 µg/mL (≈ 0.0365 µM)			inactive
CC[C@@H](CO)NCCN[C@@H](CC)CO [ETHAMBUTOL]		inactive			inactive	2 µg/mL (≈ 9.79 µM)			inactive
